Experimental data from ChEMBL document CHEMBL4312018, “Novel benzimidazole phosphonates as potential inhibitors of protein prenylation” (Bioorg Med Chem Lett, 2019).
Active and inactive are the calls of the source.

Legend:
[1] = target: T1, Geranylgeranyl transferase type-2 (Rattus norvegicus, UniProt Q08602+Q08603); test: Inhibition of recombinant rat RabGGTase expressed in Escherichia coli using Rab7 as substrate and [3H]geranylgeranyl pyrophosphate after 20 mins by liquid scintillation analysis
T1 sequence (Q08603 whole entry): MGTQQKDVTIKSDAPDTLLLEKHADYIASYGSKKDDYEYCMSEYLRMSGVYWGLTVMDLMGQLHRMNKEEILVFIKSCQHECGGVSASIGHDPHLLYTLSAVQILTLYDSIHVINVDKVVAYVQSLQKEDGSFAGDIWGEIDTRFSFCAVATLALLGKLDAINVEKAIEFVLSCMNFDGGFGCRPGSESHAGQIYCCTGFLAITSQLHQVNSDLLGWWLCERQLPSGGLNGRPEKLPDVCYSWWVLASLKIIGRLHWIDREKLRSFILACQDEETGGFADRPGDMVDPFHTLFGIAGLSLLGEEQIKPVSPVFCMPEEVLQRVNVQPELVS
T1 sequence (Q08602 whole entry): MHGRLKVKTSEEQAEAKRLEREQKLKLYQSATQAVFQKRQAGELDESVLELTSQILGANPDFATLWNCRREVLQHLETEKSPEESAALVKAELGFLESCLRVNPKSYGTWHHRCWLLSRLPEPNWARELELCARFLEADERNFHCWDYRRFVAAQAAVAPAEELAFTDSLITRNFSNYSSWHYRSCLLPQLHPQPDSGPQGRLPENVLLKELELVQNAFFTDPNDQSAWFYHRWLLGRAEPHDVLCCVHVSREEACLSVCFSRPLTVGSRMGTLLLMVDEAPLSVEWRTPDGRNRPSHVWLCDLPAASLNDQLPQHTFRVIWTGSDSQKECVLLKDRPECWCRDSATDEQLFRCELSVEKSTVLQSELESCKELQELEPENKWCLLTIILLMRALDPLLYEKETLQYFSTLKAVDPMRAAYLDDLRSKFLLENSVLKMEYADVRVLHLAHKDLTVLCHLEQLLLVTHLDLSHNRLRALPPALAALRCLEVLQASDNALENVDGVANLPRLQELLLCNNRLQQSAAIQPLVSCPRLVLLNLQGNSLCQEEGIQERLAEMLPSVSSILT

[2] = target: geranylgeranyltransferase type-I (Rattus norvegicus, UniProt P53610+Q04631); test: Inhibition of recombinant rat GGtase-1 expressed in Escherichia coli using dansyl-GCVLL as substrate after 1.5 hrs by spectrofluorimetric analysis
[3] = target: Protein farnesyltransferase (Rattus norvegicus, UniProt Q02293+Q04631); test: Inhibition of recombinant rat FTase expressed in Escherichia coli using dansyl-GCVLS as substrate after 1.5 hrs by spectrofluorimetric analysis
[4] = target: T2, Farnesyl pyrophosphate synthase (Homo sapiens, UniProt P14324); test: Inhibition of FDPS (unknown origin) using [14C] IPP and GPP as substrate preincubated for 10 mins followed by substrate addition and measured after 30 min by liquid scintillation counting method
T2 sequence (P14324 whole entry): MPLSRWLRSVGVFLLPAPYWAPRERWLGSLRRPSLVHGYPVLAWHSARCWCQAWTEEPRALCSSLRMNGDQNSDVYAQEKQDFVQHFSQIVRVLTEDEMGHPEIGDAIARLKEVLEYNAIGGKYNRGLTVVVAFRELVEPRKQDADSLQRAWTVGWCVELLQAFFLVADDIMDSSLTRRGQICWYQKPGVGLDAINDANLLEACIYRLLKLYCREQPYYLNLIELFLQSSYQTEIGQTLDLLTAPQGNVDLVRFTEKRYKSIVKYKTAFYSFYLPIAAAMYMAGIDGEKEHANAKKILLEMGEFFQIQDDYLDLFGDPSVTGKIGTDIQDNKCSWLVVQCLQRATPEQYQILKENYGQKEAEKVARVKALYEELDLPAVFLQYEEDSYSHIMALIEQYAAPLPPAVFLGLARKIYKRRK

[5] = target: T3, Geranylgeranyl pyrophosphate synthase (Homo sapiens, UniProt O95749); test: Inhibition of GGDPS (unknown origin) using [14C] IPP and FPP as substrate preincubated for 10 mins followed by substrate addition and measured after 30 min by liquid scintillation counting method
T3 sequence (O95749 whole entry): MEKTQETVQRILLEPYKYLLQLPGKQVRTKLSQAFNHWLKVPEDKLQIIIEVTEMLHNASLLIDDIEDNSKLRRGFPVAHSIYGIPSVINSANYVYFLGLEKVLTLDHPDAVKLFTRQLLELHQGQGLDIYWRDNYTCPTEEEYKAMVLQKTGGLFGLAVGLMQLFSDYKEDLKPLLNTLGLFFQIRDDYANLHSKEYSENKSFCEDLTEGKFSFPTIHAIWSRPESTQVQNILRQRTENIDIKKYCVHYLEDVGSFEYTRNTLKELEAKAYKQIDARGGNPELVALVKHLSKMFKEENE

Homo sapiens = species on record: Homo sapiens; test: Selectivity ratio of IC50 for GGDPS (unknown origin) to IC50 for FDPS (unknown origin)
[6] = target: T4, Geranylgeranyl transferase type-2 (Homo sapiens) (UniProt P53611+Q92696); test: Inhibition of GGtase-2 in human cells assessed as minimum effective dose required for increase in intracellular lambda chain level after 48 hrs by ELISA; assay type: cell-based
Procedure, shortened: (§1)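 The lowest effective concentration in RPMI-8226 cells after 48 h requires both criteria below: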

[7] = target: T4, Geranylgeranyl transferase type-2 (Homo sapiens); test: Inhibition of GGtase-2 in human cells assessed as minimum effective dose causing => 20% decrease in Rab6 level after 48 hrs by immunoblot analysis; assay type: cell-based; procedure, shortened: as §1
[8] = target: T5, Farnesyl pyrophosphate synthase (Homo sapiens) (UniProt P14324)
T5 sequence (whole entry): T2 sequence (P14324 whole entry)

[9] = target: T5, Farnesyl pyrophosphate synthase (Homo sapiens); remark: listed apart in the source
[10] = target: T5, Farnesyl pyrophosphate synthase (Homo sapiens); test: Inhibition of FDPS in human RPMI8226 cells assessed as unmodified Rap1a level at =< 5 mM after 48 hrs by immunoblot analysis; assay type: cell-based
Procedure, shortened: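 RPMI-8226 cells were exposed for 48 h. The lowest effective concentration counts only when two read-outs agree. Unmodified Rap1a must be visible on immunoblot of whole-cell lysate, using an antibody that detects only unmodified protein.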

[11] = target: T5, Farnesyl pyrophosphate synthase (Homo sapiens); test: Inhibition of FDPS in human RPMI8226 cells assessed as increase in intracellular lambda chain level at =< 5 mM after 48 hrs by ELISA; assay type: cell-based
Procedure, shortened: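 RPMI-8226 cells were exposed for 48 h, and intracellular lambda light chain was measured by ELISA as percent of untreated control. The lowest effective concentration also requires unmodified Rap1a to be visible on whole-cell-lysate immunoblot with an unmodified-specific antibody. The ELISA rise must be statistically significant.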

[12] = target: T4, Geranylgeranyl transferase type-2 (Homo sapiens); test: Inhibition of GGtase-2 in human cells assessed as increase in intracellular lambda chain at =< 5 mM level after 48 hrs by ELISA; assay type: cell-based
Procedure, shortened: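 RPMI-8226 cells were incubated 48 h with the compound or medium alone. Intracellular lambda light chain was quantified by ELISA and expressed as percent of untreated control (mean ± SD, n=3). Significance versus control was judged by t-test, p<0.05.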

[13] = target: T4, Geranylgeranyl transferase type-2 (Homo sapiens); test: Inhibition of GGtase-2 in human cells assessed as decrease in Rab6 level at =< 5 mM after 48 hrs by immunoblot analysis relative to control; assay type: cell-based
Procedure, shortened: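 After 48 h treatment, RPMI-8226 cells were extracted with Triton X-114 to give a detergent (membrane) fraction, which was immunoblotted for Rab6. Rab6 band density was normalized to calnexin and expressed relative to untreated cells. Blots are representative of three independent studies.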

[14] = target: Protein farnesyltransferase (Homo sapiens) (UniProt P49354+P49356); test: Inhibition of FTase in human RPMI8226 cells assessed as disruption of H-ras farnesylation at 0.5 uM after 48 hrs by immunoblot analysis; assay type: cell-based
[15] = target: Geranylgeranyl transferase type I (Homo sapiens) (UniProt P49354+P53609); test: Inhibition of GGtase-1 in human RPMI8226 cells assessed as disruption of Rap1a geranylgeranylation at 0.5 uM after 48 hrs by immunoblot analysis; assay type: cell-based

IC50 [1]	IC50 [2]	IC50 [3]	IC50 [4]	IC50 [5]	Ratio IC50 (Homo sapiens)	LED [6]	LED [7]	LED [8]	LED [9]	inhibition [10]	inhibition [11]	inhibition [12]	inhibition [13]	inhibition [14]	inhibition [15]	SMILES
738 µM	122 µM	340 µM	0.15 µM	87 µM	580	0.5 mM	0.5 mM	0.5 mM	0.5 mM							O=P(O)(O)C(Cn1cnc2cc(F)c(F)cc21)P(=O)(O)O
> 1000 µM	> 1000 µM	> 1000 µM	> 100 µM	> 100 µM						inactive	inactive	inactive	inactive			Cc1cc2ncn(CC(C(=O)O)P(=O)(O)O)c2cc1C (stereo not given)
810 µM	> 1000 µM	> 1000 µM	> 100 µM	> 100 µM		5 mM	5 mM	5 mM	5 mM							CC(Cn1cnc2ccccc21)(C(=O)O)P(=O)(O)O (stereo not given)
														Active	Active	CC[C@H](C)C(=O)O[C@H]1C[C@@H](C)C=C2C=C[C@H](C)[C@H](CC[C@@H]3C[C@@H](O)CC(=O)O3)[C@H]21
